Screening data (PubChem BioAssay)
An excerpt weighted towards active compounds, which were near 1% of everything screened.
PvdQ inh: P. aeruginosa PvdQ acylase inhibitors, primary screen, biochemical, fluorescence, plate reader and imaging, single point; purified PvdQ acylase; PvdQ acylase [Pseudomonas aeruginosa LESB58]; 340,000 tested, 0.063% active; inhibition, % at 10 µM; in the data active means inhibition above about 30%, passing the limit was not always enough
ERp5 block: inhibitors of ERp5-driven insulin aggregation, primary screen, biochemical, turbidity, absorbance 650 nm, single point; 90 min; 350,000 tested, 0.05% active; inhibition, % at 9.99 µM; AID 651711, 2012; Protein disulfide-isomerase A6 (Homo sapiens), Q15084;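 active means mean replicate inhibition above about 25%, with every replicate also reaching it, limit read from the data, passing the limit was not always enough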
VIM-2 inh: VIM-2 metallo-beta-lactamase inhibitors, primary screen, biochemical, epi-absorbance readout, Pseudomonas aeruginosa enzyme | purified VIM-2, nitrocefin hydrolysis, epi-absorbance fluorescence | inhibition, % at 5.6 µM | 290,000 tested, 0.89% active;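 active means inhibition above the mean of all tested compounds plus 3 SD, cutoff set per screening run, cut at about 7.5% in these data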;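 further: red hydrolysis product quenches plate fluorescence so inhibitors raise well fluorescence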
PDI turbidity: inhibitors of human PDI, primary screen, biochemical, turbidity, single point, plate reader | PDI insulin aggregation turbidity, A650, 90 min | inhibition, % at 10 µM | 350,000 tested, 0.052% active;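 active means mean inhibition across replicates of 30% or more, whatever share of single replicates reach that level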
Target sequence (P07237 whole entry, looked up): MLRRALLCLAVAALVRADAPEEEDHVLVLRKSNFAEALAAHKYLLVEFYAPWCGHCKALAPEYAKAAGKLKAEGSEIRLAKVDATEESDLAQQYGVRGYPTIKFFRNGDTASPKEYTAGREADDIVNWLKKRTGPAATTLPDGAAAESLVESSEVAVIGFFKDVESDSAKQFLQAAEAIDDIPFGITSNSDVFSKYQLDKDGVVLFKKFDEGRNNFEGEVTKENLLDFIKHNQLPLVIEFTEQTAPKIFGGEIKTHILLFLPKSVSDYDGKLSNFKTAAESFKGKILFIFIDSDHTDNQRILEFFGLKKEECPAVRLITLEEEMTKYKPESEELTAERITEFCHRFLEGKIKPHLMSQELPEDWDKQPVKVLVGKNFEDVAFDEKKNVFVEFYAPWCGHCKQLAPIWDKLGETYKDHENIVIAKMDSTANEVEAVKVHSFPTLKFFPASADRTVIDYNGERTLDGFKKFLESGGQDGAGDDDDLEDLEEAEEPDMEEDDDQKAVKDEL
PglD DTNB: C. jejuni PglD acetyltransferase inhibitors, primary screen, biochemical, DTNB colorimetric, single point; UDP-N-acetylbacillosamine N-acetyltransferase PglD (Campylobacter jejuni); 360,000 tested, 0.098% active; purified PglD enzyme, DTNB colorimetric CoA detection; inhibition, % at 12.5 µM; in the data active means inhibition above about 16%, passing the limit was not always enough
IMP-1 inh: IMP-1 metallo-beta-lactamase inhibitors, primary screen, biochemical, epi-absorbance readout, Pseudomonas aeruginosa enzyme. inhibition, % at 5.6 µM. purified IMP-1, nitrocefin hydrolysis, epi-absorbance fluorescence. 290,000 tested, 0.45% active. metallo-beta-lactamase IMP-1 (Pseudomonas aeruginosa);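 active means inhibition above the mean plus 3 SD of all compounds in the same screening run, cut at about 4.5% in these data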
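System: Purified IMP-1 | Read-out basis: Percent enzyme inhibition | Controls: IMP-1 with DMSO as 0%, enzyme-free DMSO as 100% | Replicates: One well per compound | Doses: 5.6 µM nominal single concentration | Detection: Epi-absorbance fluorescence, 480 nm excitation, 530 nm emission | Incubation: 25 °C, 15 min preincubation, 25 min reaction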
Numbers stand for hits; 0 = inactive; - = no result given.

SMILES	PvdQ inh	ERp5 block	VIM-2 inh	PDI turbidity	PglD DTNB	IMP-1 inh
COCCNc1ccc(-c2nn(C)c(=O)c3ccccc23)cc1[N+](=O)[O-]	0	0	0	0	0	0
CCc1cc(=O)oc2cc(OCC(=O)NCc3ccccn3)ccc12	0	0	0	0	0	0
Cc1nc2ccccc2c2oc(C(=O)N3CC(C)CC(C)C3)cc12 (stereo unspecified)	0	0	9.8	0	0	0
COc1ccccc1/C=C/c1nc(S(=O)(=O)c2ccccc2)c(NCCN(C)C)o1	0	0	0	0	0	0
O=C(C[C@@H]1CC[C@H]2[C@@H](COC[C@@H](O)CN2Cc2ccccc2F)O1)NCc1ccccc1F	-	0	-	-	0	-
CN(C)Cc1cn(CC[C@H]2CC[C@H](NC(=O)Nc3ccc4c(c3)OCO4)[C@@H](CO)O2)nn1	-	0	-	-	-	-
CN(C)c1cc(-c2ccc(Cl)cc2)oc(=O)c1Cl	0	0	0	0	-	0
CCCCn1c(SCC(=O)Nc2ccc(C)c(S(=O)(=O)N3CCOCC3)c2)nnc1C(CC)N(C)C (stereo unspecified)	0	0	-	32	0	-
COc1ccc(C(=O)Nc2ccc(Cn3ccnc3)cc2)cc1OC	0	0	8.5	0	0	0
CCC(=O)Nc1ccc2c(c1)OC[C@H](C)N(CC1CCCCC1)C[C@@H](C)[C@@H](OC)CN(C)C2=O	-	-	-	-	0	-
O=C(O)c1ccc(N2C(=O)c3cccc(Oc4ccc(Cl)cc4)c3C2=O)cc1	0	0	0	0	-	17
N#CC(C(=O)NCCc1ccccc1)c1nc2ccccc2nc1N1CCCCC1 (stereo unspecified)	0	-	0	0	0	0
COc1ccc2c3c(n(C)c2c1)[C@H](CO)N(C(=O)C1CCC1)CC31CCN(Cc2cccc(F)c2)CC1	-	0	-	-	-	-
COc1ccccc1N1CCN(S(=O)(=O)c2cc3[nH]c(=O)c(=O)[nH]c3cc2C)CC1	0	0	0	0	0	4.5
CCn1c(=S)sc2c(=O)n(CC(=O)Nc3cccc(Cl)c3)c(C)nc21	0	-	0	0	0	0
CCOc1ccc(OCCCCN(C)C)cc1	0	-	0	0	0	35
NC1=NC(c2cn(-c3ccccc3)nc2-c2cccs2)n2c(nc3ccccc32)N1 (stereo unspecified)	0	-	0	0	0	4.9
CC(=O)c1nc(N2C(=O)CC(Cc3cccc(C)c3)C2=O)sc1C (stereo unspecified)	0	0	0	0	0	17
O=C1c2ccccc2C(=O)N1Nc1ccc([N+](=O)[O-])cc1[N+](=O)[O-]	0	0	0	0	0	4.5
Cc1nc(N2CCN(Cc3nc4ccccc4[nH]3)CC2)c2oc3ccccc3c2n1	0	-	11.5	0	0	0
COCCNc1nc2c(c(=O)n(Cc3ccccc3F)c(=O)n2C)n1C	0	0	0	0	0	0
C[C@H](CO)N1C[C@H](C)[C@@H](CN(C)C)Oc2ccc(NC(=O)C3CCCCC3)cc2CC1=O	-	0	-	-	0	-
COCCNC(=O)C[C@H]1CC[C@@H](NC(=O)NC2CCCC2)[C@H](CO)O1	-	0	-	-	0	-
COCC(=O)N(C)C[C@H]1Oc2cc(C#CC(C)(C)O)ccc2S(=O)(=O)N([C@H](C)CO)C[C@H]1C	-	73	-	-	0	-
O=C(O)CCN1C(=O)C2CCCCC2C1=O (stereo unspecified)	0	-	0	0	0	0
SMILES	PvdQ inh	ERp5 block	VIM-2 inh	PDI turbidity	PglD DTNB	IMP-1 inh
CN(C)S(=O)(=O)c1cccc(NC(=S)N/N=C/c2ccco2)c1	0	0	0	0	0	0
COc1ccccc1NC(=O)N[C@H]1CC[C@@H](CC(=O)N[C@@H](C)c2ccccc2)O[C@@H]1CO	-	0	-	-	0	-
Cc1cccn2c(=O)c3cc(C(=O)NCCN4CCOCC4)c(=N)n(CCN4CCOCC4)c3nc12	0	0	11	0	0	0
CC(=O)Nc1ccc(S(=O)(=O)Nc2nc3ccc(C)cc3s2)cc1	0	0	0	0	0	0
O=C(CCS(=O)(=O)c1ccccc1)N(CCCN1CCOCC1)c1nc2ccccc2s1	0	0	-	38	-	-
CCOc1ccc2[nH]c(=O)c(CN(Cc3nnnn3Cc3ccco3)C3CCCCC3)cc2c1	0	-	0	0	0	0
COc1ccc(NC(=O)N(C)C[C@@H]2Oc3ccc(NC(=O)Nc4c(C)noc4C)cc3CC(=O)N([C@@H](C)CO)C[C@@H]2C)cc1	-	0	-	-	0	-
COC(=O)c1cccc(NC(=O)CSc2nnc(C)o2)c1	0	0	0	0	0	7.5
CN(C)C(=O)c1ccc(-c2ccc3c(c2)[C@@H]2[C@@H](CCN2C(=O)C2CCCCC2)[C@H](CO)N3C)cc1	-	0	-	-	-	-
c1ccc2[nH]c(CSc3ncnc4c3oc3ccccc34)nc2c1	0	-	0	0	0	0
O=C(NO)c1cc(OCC(F)(F)F)ccc1OCC(F)(F)F	0	-	12	0	0	0
COC(CN1C(=O)C(=O)/C(=C(/O)c2ccccc2)C1c1ccccn1)OC (stereo unspecified)	0	0	9.6	0	-	0
CCC(=O)Nc1nc2ccc(NC(C)=O)cc2s1	0	-	0	0	0	6.2
Cc1cc([N+](=O)[O-])c2c(c1C)C1C=CCC1C(c1ccccn1)N2 (stereo unspecified)	-	-	0	-	-	5.9
N#CC1=C(N)Oc2cc(N)ccc2C1c1ccsc1 (stereo unspecified)	0	-	0	0	-	0
CCN1CCN(Cc2ccc(NC(=O)c3ccc(C)c(NC(=O)c4cccc(-c5cn[nH]c(=O)c5)c4)c3)cc2C(F)(F)F)CC1	0	-	0	0	0	9.3
Cc1ccc(CNc2nc(C)nc3sc4c(c23)CCC4)cc1	0	-	0	0	0	0
COc1ccc(C(=O)C[n+]2cccc3cc(C)ccc32)cc1	0	0	0	0	0	5.9
O=C1CC(=O)N(Cc2ccco2)C(=O)N1	0	-	0	0	0	0
Cc1nc(N)sc1-c1csc(Nc2ncccn2)n1	0	0	0	0	-	27
CC(Oc1cc2oc(=O)c3c(c2cc1Cl)CCCC3)C(=O)NCc1cccnc1 (stereo unspecified)	0	0	0	0	0	0
O=C(NCCN1CCN(c2ccccc2)CC1)c1cccn2c(=O)c3cc(Cl)ccc3nc12	0	-	8.2	0	0	0
Cc1cnc(NC2=NCCC2)s1	0	0	0	38	-	0
Cn1nc(-c2ccccn2)nc2c(=O)n(C)c(=O)nc1-2	0	102	0	139	0	0
O=C(NNC(=O)c1ccc(Oc2ccc(C3SCCS3)cc2)o1)c1ccc(Cl)cc1	0	0	0	0	-	5.2
O=C1CSC(=S)N1/N=C/c1cccc(C(F)(F)F)c1	0	0	0	0	0	8.9
